Assay results published in publication PMC7416570 (ACS chemical biology, 2020).
Entries after “also recorded” stand apart in the source; their conditions may differ. Where no end group is shown, it is not given here.

T1: hPD-L2* (Homo sapiens, UniProt Q9BQ51)
T1 sequence (Q9BQ51 20-220): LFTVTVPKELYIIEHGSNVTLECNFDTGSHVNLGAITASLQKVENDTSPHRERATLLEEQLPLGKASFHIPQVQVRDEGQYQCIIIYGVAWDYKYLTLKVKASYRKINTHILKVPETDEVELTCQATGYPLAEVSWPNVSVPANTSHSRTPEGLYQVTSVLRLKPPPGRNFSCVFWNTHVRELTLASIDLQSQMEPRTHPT

B1: mPD-1: extracellular domain of murine PD-1 (L25 to S157, C83S) with HA tag and His tag (protein)
chain: MALEVPNGPWRSLTFYPAWLTVSEGANATFTCSLSNWSEDLMLNWNRLSPSNQTEKQAAFSNGLSQPVQDARFQIIQLPNRHDFHMNILDTRRNDSGIYLCGAISLHPKAKIEESPGAELVVTERILETSTRYPS
modifications: left off: HA tag (…), C-terminal, kept | His tag, C-terminal, state not stated

Experiments:
hPD-L1 [1] = biological target: T2, hPD-L1 (Homo sapiens, UniProt Q9NZQ7); experiment: Radiolabeled binding assay on immobilized hPD-L1; conditions: for effect of mutation on hPD-L1 binding (alanine scanning): [35S]-labeled SPAM variants, binding normalized to [35S]-SPAM, n=3
hPD-L1 [2] = biological target: T2, hPD-L1; experiment: Radiolabeled binding assay on immobilized hPD-L1*; conditions: radioactive binding assay
Summary of the method: (§1)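 Peptide mRNA was translated in rabbit reticulocyte lysate with [35S]-methionine (2 μCi per 10 pmol template, 30 °C, 1 h). The resulting fusions were purified on oligo-dT agarose and tested for pull-down by the immobilized target protein, read as bead-retained radioactivity.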

hPD-L1/mPD-1 interaction = hPD-L1/mPD-1 interaction (Homo sapiens, UniProt Q9NZQ7); experiment: ELISA/IP assay of the hPD-L1/mPD-1 interaction; format: biochemical; conditions: 10 μM SPAM, hPD-L1 and mPD-1 100 nM
hPD-L2* = biological target: T1, hPD-L2*; experiment: Radiolabeled binding assay on immobilized hPD-L2*; conditions: radioactive binding assay
Summary of the method: as §1

[3] = biological target: hPD-L1 expressed on CHO-hPD-L1 cells (Homo sapiens, UniProt Q9NZQ7); experiment: Antibody competition by flow cytometry, CHO-hPD-L1; format: cell-based; conditions: pre-treatment 0–20 μM
mPD-L1 = mPD-L1 (Mus musculus, UniProt Q9EP73); experiment: Radiolabeled binding assay on immobilized mPD-L1; conditions: radioactive binding assay
mPD-L1, sequence (Q9EP73 19-239 limits assumed): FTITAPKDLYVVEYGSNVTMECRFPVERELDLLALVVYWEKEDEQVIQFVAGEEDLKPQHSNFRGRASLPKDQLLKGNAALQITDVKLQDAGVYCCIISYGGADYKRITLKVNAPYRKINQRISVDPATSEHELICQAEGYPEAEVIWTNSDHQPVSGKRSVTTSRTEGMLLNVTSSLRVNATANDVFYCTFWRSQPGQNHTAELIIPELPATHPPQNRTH
Summary of the method: as §1

[4] = Serum stability of [35S]-SPAM read out by binding to hPD-L1; format: in vitro ADME; conditions: [35S]-labeled SPAM, 25% human serum, 37 °C, up to eight hours
hPD-L1 [5] = biological target: T2, hPD-L1; conditions: read-out: previously reported KD values PD-1/hPD-L1; cited from earlier work

Molecule	effect of mutation on hPD-L1 binding (alanine scanning) (hPD-L1 [1])	other results
C#CC[C@H](NC(=O)CNC(=O)[C@H](CO)NC(=O)[C@H](C)NC(=O)[C@H](Cc1ccc(O)cc1)NC(=O)[C@H](Cc1c[nH]cn1)NC(=O)[C@H](CC(C)C)NC(=O)[C@@H](NC(=O)[C@H](Cc1c[nH]c2ccccc12)NC(=O)[C@H](Cc1ccccc1)NC(=O)[C@H](CCCCN)NC(=O)[C@H](CC(N)=O)NC(=O)[C@H](CC(C)C)NC(=O)[C@@H](NC(=O)[C@H](Cc1c[nH]cn1)NC(=O)[C@H](CC(=O)O)NC(=O)[C@H](CC(C)C)NC(=O)[C@H](Cc1ccccc1)NC(=O)[C@@H](NC(=O)[C@@H]1CCCN1C(=O)[C@@H](N)CCSC)[C@@H](C)CC)[C@@H](C)CC)[C@@H](C)CC)C(N)=O (stereo in doubt) [SPAM]		[35S]-labeled SPAM binding to immobilized hPD-L1 (hPD-L1 [1]; 75 pmol hPD-L1 on streptavidin agarose, 4 °C, 1 h): efficiently pulled-down; [35S]-labeled SPAM binding to hPD-L1* (hPD-L1 [2]): captured; disruption of PD-1 binding to hPD-L1 at 10 μM (hPD-L1/mPD-1 interaction): almost completely disrupted; [35S]-labeled SPAM binding to hPD-L2* (hPD-L2*): no significant binding; also recorded: essentially no binding; blocking of Fluorescein-16373 binding to CHO-hPD-L1 ([3]; 50 nM FAM-16373, flow cytometry): blocking; blocking of Fluorescein-16377 binding to CHO-hPD-L1 ([3]; 50 nM FAM-16377, flow cytometry): blocking; [35S]-labeled SPAM binding to mPD-L1 (mPD-L1): no significant binding; also recorded: not pulled-down; also recorded: essentially no binding; loss of binding to hPD-L1 after incubation in human serum [4]: ~ 25%
A18: SPAM variant with glycine substituted for alanine at position 18 (MPIFLDHILNKFWILHYGGSGSSG; also: [35S]-labeled methionine, peptide-RNA fusion)	completely abolished	
D6A: SPAM variant with alanine substituted at position 6 (MPIFLAHILNKFWILHYAGSGSSG; also: [35S]-labeled methionine, peptide-RNA fusion)	completely abolished	
F4A: SPAM variant with alanine substituted at position 4 (MPIALDHILNKFWILHYAGSGSSG; also: [35S]-labeled methionine, peptide-RNA fusion)	little or no significant influence	
F12A: SPAM variant with alanine substituted at position 12 (MPIFLDHILNKAWILHYAGSGSSG; also: [35S]-labeled methionine, peptide-RNA fusion)	completely abolished	
H7A: SPAM variant with alanine substituted at position 7 (MPIFLDAILNKFWILHYAGSGSSG; also: [35S]-labeled methionine, peptide-RNA fusion)	completely abolished	
H16A: SPAM variant with alanine substituted at position 16 (MPIFLDHILNKFWILAYAGSGSSG; also: [35S]-labeled methionine, peptide-RNA fusion)	completely abolished	
I3A: SPAM variant with alanine substituted at position 3 (MPAFLDHILNKFWILHYAGSGSSG; also: [35S]-labeled methionine, peptide-RNA fusion)	little or no significant influence	
I8A: SPAM variant with alanine substituted at position 8 (MPIFLDHALNKFWILHYAGSGSSG; also: [35S]-labeled methionine, peptide-RNA fusion)	little or no significant influence	
I14A: SPAM variant with alanine substituted at position 14 (MPIFLDHILNKFWALHYAGSGSSG; also: [35S]-labeled methionine, peptide-RNA fusion)	completely abolished	
K11A: SPAM variant with alanine substituted at position 11 (MPIFLDHILNAFWILHYAGSGSSG; also: [35S]-labeled methionine, peptide-RNA fusion)	completely abolished	
L5A: SPAM variant with alanine substituted at position 5 (MPIFADHILNKFWILHYAGSGSSG; also: [35S]-labeled methionine, peptide-RNA fusion)	little or no significant influence	
L9A: SPAM variant with alanine substituted at position 9 (MPIFLDHIANKFWILHYAGSGSSG; also: [35S]-labeled methionine, peptide-RNA fusion)	little or no significant influence	
L15A: SPAM variant with alanine substituted at position 15 (MPIFLDHILNKFWIAHYAGSGSSG; also: [35S]-labeled methionine, peptide-RNA fusion)	completely abolished	
MRIFAVFIFMTYWHLLNA [hPD-L1 signal peptide, reference compound]		binding of hPD-L1 signal peptide-mRNA fusion to hPD-L1 beads (hPD-L1 [1]; streptavidin agarose beads loaded with 1.1 μM hPD-L1 (1,100 pmol)): some binding
N10A: SPAM variant with alanine substituted at position 10 (MPIFLDHILAKFWILHYAGSGSSG; also: [35S]-labeled methionine, peptide-RNA fusion)	completely abolished	
P2A: SPAM variant with alanine substituted at position 2 (MAIFLDHILNKFWILHYAGSGSSG; also: [35S]-labeled methionine, peptide-RNA fusion)	decreased levels of hPD-L1 binding	
W13A: SPAM variant with alanine substituted at position 13 (MPIFLDHILNKFAILHYAGSGSSG; also: [35S]-labeled methionine, peptide-RNA fusion)	completely abolished	
B1		Kd (hPD-L1 [5]): 4 to 8 µM
